Values after ≈ are worked out from the molar mass of the structure shown. Active and inactive are the calls of the source. No cut-off for these calls is given here. Some results are limits rather than exact numbers.

Series [1] can be described thus: Cytotoxicity in human HepG2 cells incubated for 24 hrs by MTT assay. It is filed as toxicity, cell-based. Summed up:
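HepG2 cells, 1 × 10^4 per well in DMEM/10% FBS, 24 h attachment; compounds 200 to 0.19 μg ml−1 for 24 h at 37 °C, 5% CO2; MTT 2.5 mg ml−1 for 3 h, formazan in DMSO, OD 570 nm; doxorubicin 10 μM control.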

The subject of series [2] is Staphylococcus aureus. In words: Antibacterial activity against methicillin-resistant Staphylococcus aureus ATCC 15187 incubated for 24 hrs by Alamar blue staining based microdilution method. It is filed as functional. (In general: Alamar Blue is a resazurin reagent that responds to reducing activity.)
Series [3] deals with Escherichia coli. In words: Antibacterial activity against Escherichia coli ATCC 25922 incubated for 24 hrs by Alamar blue staining based microdilution method. The series is classed as functional.
The subject of series [4] is Staphylococcus aureus. Put plainly: Antibacterial activity against Staphylococcus aureus ATCC 29213 incubated for 24 hrs by Alamar blue staining based microdilution method. It is filed as functional.

As usually defined, the IC50 is the point on the concentration scale where inhibition reaches its midpoint. A high value points to weaker potency. As a reminder, the MIC is the lowest concentration found to suppress growth. The compound `CCCc1nn(C)c2c(NCCN3CCCCC3)nc(-c3ccc([N+](=O)[O-])o3)nc12` had an IC50 at 24 h in series [1] of over 50 µg/mL. Also, the MIC in series [2] and in series [4] was over 32 µg/mL each time. For the same compound, the MIC result in series [3] was “inactive”.

On to `CCCc1nn(C)c2c(Nc3cccc(F)c3)nc(-c3ccc([N+](=O)[O-])o3)nc12`, for which inhibition in series [1] was half-maximal at 38.9 µg/mL (≈ 98 µM) (IC50 at 24 h). Besides, the minimal inhibitory concentration (MIC) in series [2] was 4 µg/mL (≈ 10.1 µM); in series [4], over 32 µg/mL. The MIC result in series [3] is “inactive”.

Consider `CCCc1nn(C)c2c(N3CCN(C)CC3)nc(-c3ccc([N+](=O)[O-])o3)nc12`, for which the concentration for half-maximal inhibition (IC50) at 24 h in series [1] was over 50 µg/mL. Also, the minimal inhibitory concentration (MIC) in series [2] and in series [4] was over 32 µg/mL in each case. Further, the MIC result in series [3] was “inactive”.

Regarding `CCCc1nn(C)c2c(Nc3ccccc3O)nc(-c3ccc([N+](=O)[O-])o3)nc12`, the half-maximal inhibitory concentration (IC50) at 24 h in series [1] was over 50 µg/mL. Further, the results for the MIC in series [2] and in series [4] were 1 µg/mL (≈ 2.54 µM) and 0.5 µg/mL (≈ 1.27 µM), respectively. The MIC result in series [3] is “inactive”.

Consider `CCCc1nn(C)c2c(N3CCCC3)nc(-c3ccc([N+](=O)[O-])o3)nc12`, for which the IC50 at 24 h in series [1] is over 50 µg/mL. Further, the MIC in series [2] and in series [4] was over 32 µg/mL each time. Further, the MIC result in series [3] is “inactive”.

The compound `CCCc1nn(C)c2c(NCCCO)nc(-c3ccc([N+](=O)[O-])o3)nc12` registered a half-inhibitory concentration (IC50) at 24 h in series [1] of over 50 µg/mL. Further, the MIC in series [2] was found to be 2 µg/mL (≈ 5.55 µM); in series [4], 4 µg/mL (≈ 11.1 µM). Further, the MIC result in series [3] is “inactive”.

In turn, `CCCc1nn(C)c2c(N3CCC(CCO)CC3)nc(-c3ccc([N+](=O)[O-])o3)nc12` displayed a half-inhibitory concentration (IC50) at 24 h in series [1] of over 50 µg/mL. For the same compound, the MIC in series [2] and in series [4] was over 32 µg/mL in each case. Also, the MIC entry in series [3] is “inactive”.

`CCCc1nn(C)c2c(Nc3ccncc3)nc(-c3ccc([N+](=O)[O-])o3)nc12`: in series [1], the IC50 at 24 h was over 50 µg/mL. Moreover, the minimum inhibitory concentration (MIC) amounted to 4 µg/mL (≈ 10.5 µM) in series [2], 4 µg/mL (≈ 10.5 µM) in series [3] and 0.5 µg/mL (≈ 1.32 µM) in series [4].

`CCCc1nn(C)c2c(Nc3ccc(Br)cc3)nc(-c3ccc([N+](=O)[O-])o3)nc12`: the IC50 at 24 h in series [1] was over 50 µg/mL. The minimal inhibitory concentration (MIC) in series [2] and in series [4] was over 32 µg/mL each time. In addition, the MIC result in series [3] was “inactive”.

As to `CCCc1nn(C)c2c(N3CCN(c4cccc(O)c4)CC3)nc(-c3ccc([N+](=O)[O-])o3)nc12`, the IC50 at 24 h in series [1] was over 50 µg/mL. Besides, the MIC in series [2] and in series [4] was over 32 µg/mL each time. Moreover, in series [3], the MIC entry was “inactive”.

`CCCc1nn(C)c2c(NCCCCCO)nc(-c3ccc([N+](=O)[O-])o3)nc12`: inhibition in series [1] was half-maximal at 38.1 µg/mL (≈ 98.1 µM) (IC50 at 24 h). Also, the minimal inhibitory concentration (MIC) was 0.5 µg/mL (≈ 1.29 µM) in series [2] and 4 µg/mL (≈ 10.3 µM) in series [4]. Moreover, in series [3], the MIC result was “inactive”.

`CCCc1nn(C)c2c(NCCO)nc(-c3ccc([N+](=O)[O-])o3)nc12`: the IC50 at 24 h in series [1] was over 50 µg/mL. Further, the values for the MIC in series [2] and in series [4] were 8 µg/mL (≈ 23.1 µM) and over 32 µg/mL, respectively. The MIC result in series [3] is “inactive”.

In series [1], `CCCc1nn(C)c2c(=O)[nH]c(-c3ccc([N+](=O)[O-])o3)nc12` returned a concentration for half-maximal inhibition (IC50) at 24 h of over 50 µg/mL. Also, the minimal inhibitory concentration (MIC) in series [2] and in series [4] was 8 µg/mL (≈ 26.4 µM) in each case. Moreover, the MIC entry in series [3] is “inactive”.

With `CCCc1nn(C)c2c(NCCCCO)nc(-c3ccc([N+](=O)[O-])o3)nc12`, the IC50 at 24 h in series [1] is over 50 µg/mL. Besides, the MIC in series [2] stood at 0.25 µg/mL (≈ 0.668 µM); in series [4] it was 4 µg/mL (≈ 10.7 µM). Further, in series [3], the MIC result is “inactive”.

Take `CCCc1nn(C)c2c(NCCCCCCO)nc(-c3ccc([N+](=O)[O-])o3)nc12`: the IC50 at 24 h in series [1] is over 50 µg/mL. For the same compound, the minimum inhibitory concentration (MIC) in series [2] was found to be 2 µg/mL (≈ 4.97 µM); in series [4], 32 µg/mL (≈ 79.5 µM). Besides, in series [3], the MIC entry was “inactive”.

On to `CCCc1nn(C)c2c(Nc3ccc(C(F)(F)F)cc3)nc(-c3ccc([N+](=O)[O-])o3)nc12`, for which, in series [1], the concentration for half-maximal inhibition (IC50) at 24 h is over 50 µg/mL. Besides, the MIC in series [2] and in series [4] was over 32 µg/mL throughout. In series [3], the MIC entry is “inactive”.

In series [1], `CCCc1nn(C)c2c(NCc3ccc(OC)cc3)nc(-c3ccc([N+](=O)[O-])o3)nc12` yielded an IC50 at 24 h of over 50 µg/mL. The MIC in series [2] and in series [4] was over 32 µg/mL each time. Also, the MIC entry in series [3] is “inactive”.

Compound `CCCc1nn(C)c2c(N3CCN(c4ccccc4O)CC3)nc(-c3ccc([N+](=O)[O-])o3)nc12` had an IC50 at 24 h in series [1] of over 50 µg/mL. The MIC in series [2] and in series [4] was over 32 µg/mL each time. The MIC entry in series [3] is “inactive”.

The compound `CCCc1nn(C)c2c(Nc3ccc(OC(F)(F)F)cc3)nc(-c3ccc([N+](=O)[O-])o3)nc12` registered an IC50 at 24 h in series [1] of over 50 µg/mL. For the same compound, the minimal inhibitory concentration (MIC) in series [2] and in series [4] was over 32 µg/mL throughout. Further, in series [3], the MIC result was “inactive”.

On to `CCCc1nn(C)c2c(NCc3cccnc3)nc(-c3ccc([N+](=O)[O-])o3)nc12`, for which, in series [1], the 50% inhibitory concentration (IC50) at 24 h was over 50 µg/mL. Also, the MIC in series [2] turned out to be 4 µg/mL (≈ 10.2 µM); in series [4], 8 µg/mL (≈ 20.3 µM). The MIC entry in series [3] was “inactive”.

`CCCc1nn(C)c2c(Nc3ccc(F)cc3)nc(-c3ccc([N+](=O)[O-])o3)nc12` yielded an IC50 at 24 h in series [1] of over 50 µg/mL. Moreover, the values for the minimal inhibitory concentration (MIC) in series [2] and in series [4] were 0.25 µg/mL (≈ 0.631 µM) and 8 µg/mL (≈ 20.2 µM), respectively. The MIC result in series [3] is “inactive”.

Consider `CCCc1nn(C)c2c(NCc3ccncc3)nc(-c3ccc([N+](=O)[O-])o3)nc12`, for which the IC50 at 24 h in series [1] is over 50 µg/mL. The minimum inhibitory concentration (MIC) in series [2] and in series [4] was 1 µg/mL (≈ 2.54 µM) each time. For the same compound, the MIC entry in series [3] was “inactive”.

In series [1], `CCCc1nn(C)c2c(NCc3ccccc3)nc(-c3ccc([N+](=O)[O-])o3)nc12` displayed a concentration for half-maximal inhibition (IC50) at 24 h of over 50 µg/mL. In addition, the MIC in series [2] and in series [4] was over 32 µg/mL each time. Further, the MIC result in series [3] is “inactive”.

Regarding `CCCc1nn(C)c2c(NCCN3CCOCC3)nc(-c3ccc([N+](=O)[O-])o3)nc12`, the IC50 at 24 h in series [1] is over 50 µg/mL. Moreover, the minimum inhibitory concentration (MIC) in series [2] and in series [4] was over 32 µg/mL each time. Further, the MIC entry in series [3] was “inactive”.

Consider `CCCc1nn(C)c2c(NCCCN3CCOCC3)nc(-c3ccc([N+](=O)[O-])o3)nc12`, for which the IC50 at 24 h in series [1] is over 50 µg/mL. For the same compound, the minimum inhibitory concentration (MIC) in series [2] and in series [4] was over 32 µg/mL throughout. Further, the MIC result in series [3] is “inactive”.

In series [1], `CCCc1nn(C)c2c(Nc3ccc(Cl)cc3)nc(-c3ccc([N+](=O)[O-])o3)nc12` yielded a half-maximal inhibitory concentration (IC50) at 24 h of over 50 µg/mL. Besides, the minimum inhibitory concentration (MIC) in series [2] and in series [4] was over 32 µg/mL in each case. Also, the MIC result in series [3] is “inactive”.

`CCCc1nn(C)c2c(N3CCC(CO)CC3)nc(-c3ccc([N+](=O)[O-])o3)nc12` displayed an IC50 at 24 h in series [1] of over 50 µg/mL. The MIC in series [2] and in series [4] was over 32 µg/mL in each case. Besides, the MIC entry in series [3] is “inactive”.

With `CCCc1nn(C)c2c(N3CCC(=O)CC3)nc(-c3ccc([N+](=O)[O-])o3)nc12`, in series [1], the half-inhibitory concentration (IC50) at 24 h is over 50 µg/mL. The MIC in series [2] was 16 µg/mL (≈ 41.6 µM); in series [4], over 32 µg/mL. Further, in series [3], the MIC entry was “inactive”.

In turn, `CCCc1nn(C)c2c(Nc3cccc(O)c3)nc(-c3ccc([N+](=O)[O-])o3)nc12` yielded a half-maximal inhibitory concentration (IC50) at 24 h in series [1] of over 50 µg/mL. Besides, the MIC in series [2] was 1 µg/mL (≈ 2.54 µM); in series [4] it was 4 µg/mL (≈ 10.1 µM). For the same compound, the MIC result in series [3] is “inactive”.

Take `CCCc1nn(C)c2c(N3CCOCC3)nc(-c3ccc([N+](=O)[O-])o3)nc12`: the half-maximal inhibitory concentration (IC50) at 24 h in series [1] was over 50 µg/mL. The minimum inhibitory concentration (MIC) in series [2] and in series [4] was over 32 µg/mL each time. In series [3], the MIC entry was “inactive”.

These data come from ChEMBL document CHEMBL6182837, “Discovery and biological evaluation of nitrofuranyl-pyrazolopyrimidine hybrid conjugates as potent antimicrobial agents targeting Staphylococcus aureus and methicillin-resistant S. aureus” (RSC Med Chem, 2025).
